System: patients with Rb+ advanced solid tumors or lymphomas
Experiment: Safety assessments, adverse events
Assay type: in vivo, human
Procedure, shortened: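 Oral test compound given daily 3-weeks-on/1-week-off in 28-day cycles, with doses escalated by a Bayesian logistic regression model with overdose control. Safety assessments, including ECGs, were done at baseline and at regular intervals. AEs were graded by CTCAE v4.0 and classed as suspected related to treatment. All patients dosed at least once were included; summaries were descriptive per dose level.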

[1] = 50 mg 3-weeks-on/1-week-off, n = 4
[2] = 70 mg 3-weeks-on/1-week-off, n = 2
[3] = 140 mg 3-weeks-on/1-week-off, n = 4
[4] = 260 mg 3-weeks-on/1-week-off, n = 4
[5] = 280 mg 3-weeks-on/1-week-off, n = 4
[6] = 350 mg 3-weeks-on/1-week-off, n = 5
[7] = 400 mg 3-weeks-on/1-week-off, n = 5

## CN(C)C(=O)c1cc2cnc(Nc3ccc(N4CCNCC4)cn3)nc2n1C1CCCC1 [ribociclib]
[1]
  Anemia, Grade 3/4, AE suspected related to study treatment: 0 n (%)
  Anemia, Grade All, AE suspected related to study treatment: 0 n (%)
  Appetite decreased, Grade 3/4, AE suspected related to study treatment: 0 n (%)
  Appetite decreased, Grade All, AE suspected related to study treatment: 0 n (%)
  Blood creatinine increased, Grade 3/4, AE suspected related to study treatment: 0 n (%)
  Blood creatinine increased, Grade All, AE suspected related to study treatment: 0 n (%)
  Diarrhea, Grade 3/4, AE suspected related to study treatment: 0 n (%)
  Diarrhea, Grade All, AE suspected related to study treatment: 0 n (%)
  Fatigue, Grade 3/4, AE suspected related to study treatment: 0 n (%)
  Fatigue, Grade All, AE suspected related to study treatment: 2 (50) n (%)
  Leukopenia, Grade 3/4, AE suspected related to study treatment: 0 n (%)
  Leukopenia, Grade All, AE suspected related to study treatment: 0 n (%)
  Lymphopenia, Grade 3/4, AE suspected related to study treatment: 0 n (%)
  Lymphopenia, Grade All, AE suspected related to study treatment: 0 n (%)
  Nausea, Grade 3/4, AE suspected related to study treatment: 0 n (%)
  Nausea, Grade All, AE suspected related to study treatment: 0 n (%)
  Neutropenia, Grade 3/4, AE suspected related to study treatment: 0 n (%)
  Neutropenia, Grade All, AE suspected related to study treatment: 0 n (%)
  Thrombocytopenia, Grade 3/4, AE suspected related to study treatment: 0 n (%)
  Thrombocytopenia, Grade All, AE suspected related to study treatment: 0 n (%)
  Vomiting, Grade 3/4, AE suspected related to study treatment: 0 n (%)
  Vomiting, Grade All, AE suspected related to study treatment: 0 n (%)
[2]
  Anemia, Grade 3/4, AE suspected related to study treatment: 0 n (%)
  Anemia, Grade All, AE suspected related to study treatment: 0 n (%)
  Appetite decreased, Grade 3/4, AE suspected related to study treatment: 0 n (%)
  Appetite decreased, Grade All, AE suspected related to study treatment: 0 n (%)
  Blood creatinine increased, Grade 3/4, AE suspected related to study treatment: 0 n (%)
  Blood creatinine increased, Grade All, AE suspected related to study treatment: 0 n (%)
  Diarrhea, Grade 3/4, AE suspected related to study treatment: 0 n (%)
  Diarrhea, Grade All, AE suspected related to study treatment: 0 n (%)
  Fatigue, Grade 3/4, AE suspected related to study treatment: 0 n (%)
  Fatigue, Grade All, AE suspected related to study treatment: 2 (100) n (%)
  Leukopenia, Grade 3/4, AE suspected related to study treatment: 0 n (%)
  Leukopenia, Grade All, AE suspected related to study treatment: 0 n (%)
  Lymphopenia, Grade 3/4, AE suspected related to study treatment: 0 n (%)
  Lymphopenia, Grade All, AE suspected related to study treatment: 0 n (%)
  Nausea, Grade 3/4, AE suspected related to study treatment: 0 n (%)
  Nausea, Grade All, AE suspected related to study treatment: 1 (50) n (%)
  Neutropenia, Grade 3/4, AE suspected related to study treatment: 0 n (%)
  Neutropenia, Grade All, AE suspected related to study treatment: 0 n (%)
  Thrombocytopenia, Grade 3/4, AE suspected related to study treatment: 0 n (%)
  Thrombocytopenia, Grade All, AE suspected related to study treatment: 0 n (%)
  Vomiting, Grade 3/4, AE suspected related to study treatment: 0 n (%)
  Vomiting, Grade All, AE suspected related to study treatment: 1 (50) n (%)
[3]
  Anemia, Grade 3/4, AE suspected related to study treatment: 0 n (%)
  Anemia, Grade All, AE suspected related to study treatment: 0 n (%)
  Appetite decreased, Grade 3/4, AE suspected related to study treatment: 0 n (%)
  Appetite decreased, Grade All, AE suspected related to study treatment: 1 (25) n (%)
  Blood creatinine increased, Grade 3/4, AE suspected related to study treatment: 0 n (%)
  Blood creatinine increased, Grade All, AE suspected related to study treatment: 0 n (%)
  Diarrhea, Grade 3/4, AE suspected related to study treatment: 0 n (%)
  Diarrhea, Grade All, AE suspected related to study treatment: 0 n (%)
  Fatigue, Grade 3/4, AE suspected related to study treatment: 0 n (%)
  Fatigue, Grade All, AE suspected related to study treatment: 3 (75) n (%)
  Leukopenia, Grade 3/4, AE suspected related to study treatment: 0 n (%)
  Leukopenia, Grade All, AE suspected related to study treatment: 0 n (%)
  Lymphopenia, Grade 3/4, AE suspected related to study treatment: 0 n (%)
  Lymphopenia, Grade All, AE suspected related to study treatment: 0 n (%)
  Nausea, Grade 3/4, AE suspected related to study treatment: 0 n (%)
  Nausea, Grade All, AE suspected related to study treatment: 0 n (%)
  Neutropenia, Grade 3/4, AE suspected related to study treatment: 0 n (%)
  Neutropenia, Grade All, AE suspected related to study treatment: 0 n (%)
  Thrombocytopenia, Grade 3/4, AE suspected related to study treatment: 0 n (%)
  Thrombocytopenia, Grade All, AE suspected related to study treatment: 0 n (%)
  Vomiting, Grade 3/4, AE suspected related to study treatment: 0 n (%)
  Vomiting, Grade All, AE suspected related to study treatment: 0 n (%)
[4]
  Anemia, Grade 3/4, AE suspected related to study treatment: 0 n (%)
  Anemia, Grade All, AE suspected related to study treatment: 0 n (%)
  Appetite decreased, Grade 3/4, AE suspected related to study treatment: 0 n (%)
  Appetite decreased, Grade All, AE suspected related to study treatment: 0 n (%)
  Blood creatinine increased, Grade 3/4, AE suspected related to study treatment: 0 n (%)
  Blood creatinine increased, Grade All, AE suspected related to study treatment: 0 n (%)
  Diarrhea, Grade 3/4, AE suspected related to study treatment: 0 n (%)
  Diarrhea, Grade All, AE suspected related to study treatment: 0 n (%)
  Fatigue, Grade 3/4, AE suspected related to study treatment: 0 n (%)
  Fatigue, Grade All, AE suspected related to study treatment: 4 (100) n (%)
  Leukopenia, Grade 3/4, AE suspected related to study treatment: 0 n (%)
  Leukopenia, Grade All, AE suspected related to study treatment: 1 (25) n (%)
  Lymphopenia, Grade 3/4, AE suspected related to study treatment: 0 n (%)
  Lymphopenia, Grade All, AE suspected related to study treatment: 2 (50) n (%)
  Nausea, Grade 3/4, AE suspected related to study treatment: 0 n (%)
  Nausea, Grade All, AE suspected related to study treatment: 0 n (%)
  Neutropenia, Grade 3/4, AE suspected related to study treatment: 0 n (%)
  Neutropenia, Grade All, AE suspected related to study treatment: 0 n (%)
  Thrombocytopenia, Grade 3/4, AE suspected related to study treatment: 0 n (%)
  Thrombocytopenia, Grade All, AE suspected related to study treatment: 0 n (%)
  Vomiting, Grade 3/4, AE suspected related to study treatment: 0 n (%)
  Vomiting, Grade All, AE suspected related to study treatment: 0 n (%)
[5]
  Anemia, Grade 3/4, AE suspected related to study treatment: 0 n (%)
  Anemia, Grade All, AE suspected related to study treatment: 0 n (%)
  Appetite decreased, Grade 3/4, AE suspected related to study treatment: 0 n (%)
  Appetite decreased, Grade All, AE suspected related to study treatment: 2 (50) n (%)
  Blood creatinine increased, Grade 3/4, AE suspected related to study treatment: 0 n (%)
  Blood creatinine increased, Grade All, AE suspected related to study treatment: 0 n (%)
  Diarrhea, Grade 3/4, AE suspected related to study treatment: 0 n (%)
  Diarrhea, Grade All, AE suspected related to study treatment: 1 (25) n (%)
  Fatigue, Grade 3/4, AE suspected related to study treatment: 0 n (%)
  Fatigue, Grade All, AE suspected related to study treatment: 1 (25) n (%)
  Leukopenia, Grade 3/4, AE suspected related to study treatment: 0 n (%)
  Leukopenia, Grade All, AE suspected related to study treatment: 1 (25) n (%)
  Lymphopenia, Grade 3/4, AE suspected related to study treatment: 1 (25) n (%)
  Lymphopenia, Grade All, AE suspected related to study treatment: 1 (25) n (%)
  Nausea, Grade 3/4, AE suspected related to study treatment: 0 n (%)
  Nausea, Grade All, AE suspected related to study treatment: 2 (50) n (%)
  Neutropenia, Grade 3/4, AE suspected related to study treatment: 0 n (%)
  Neutropenia, Grade All, AE suspected related to study treatment: 1 (25) n (%)
  Thrombocytopenia, Grade 3/4, AE suspected related to study treatment: 0 n (%)
  Thrombocytopenia, Grade All, AE suspected related to study treatment: 1 (25) n (%)
  Vomiting, Grade 3/4, AE suspected related to study treatment: 0 n (%)
  Vomiting, Grade All, AE suspected related to study treatment: 0 n (%)
[6]
  Anemia, Grade 3/4, AE suspected related to study treatment: 0 n (%)
  Anemia, Grade All, AE suspected related to study treatment: 2 (40) n (%)
  Appetite decreased, Grade 3/4, AE suspected related to study treatment: 0 n (%)
  Appetite decreased, Grade All, AE suspected related to study treatment: 1 (20) n (%)
  Blood creatinine increased, Grade 3/4, AE suspected related to study treatment: 0 n (%)
  Blood creatinine increased, Grade All, AE suspected related to study treatment: 3 (60) n (%)
  Diarrhea, Grade 3/4, AE suspected related to study treatment: 0 n (%)
  Diarrhea, Grade All, AE suspected related to study treatment: 1 (20) n (%)
  Fatigue, Grade 3/4, AE suspected related to study treatment: 0 n (%)
  Fatigue, Grade All, AE suspected related to study treatment: 1 (20) n (%)
  Leukopenia, Grade 3/4, AE suspected related to study treatment: 0 n (%)
  Leukopenia, Grade All, AE suspected related to study treatment: 2 (40) n (%)
  Lymphopenia, Grade 3/4, AE suspected related to study treatment: 1 (20) n (%)
  Lymphopenia, Grade All, AE suspected related to study treatment: 1 (20) n (%)
  Nausea, Grade 3/4, AE suspected related to study treatment: 0 n (%)
  Nausea, Grade All, AE suspected related to study treatment: 2 (40) n (%)
  Neutropenia, Grade 3/4, AE suspected related to study treatment: 0 n (%)
  Neutropenia, Grade All, AE suspected related to study treatment: 1 (20) n (%)
  Thrombocytopenia, Grade 3/4, AE suspected related to study treatment: 0 n (%)
  Thrombocytopenia, Grade All, AE suspected related to study treatment: 0 n (%)
  Vomiting, Grade 3/4, AE suspected related to study treatment: 0 n (%)
  Vomiting, Grade All, AE suspected related to study treatment: 2 (40) n (%)
[7]
  Anemia, Grade 3/4, AE suspected related to study treatment: 0 n (%)
  Anemia, Grade All, AE suspected related to study treatment: 2 (40) n (%)
  Appetite decreased, Grade 3/4, AE suspected related to study treatment: 0 n (%)
  Appetite decreased, Grade All, AE suspected related to study treatment: 0 n (%)
  Blood creatinine increased, Grade 3/4, AE suspected related to study treatment: 0 n (%)
  Blood creatinine increased, Grade All, AE suspected related to study treatment: 1 (20) n (%)
  Diarrhea, Grade 3/4, AE suspected related to study treatment: 0 n (%)
  Diarrhea, Grade All, AE suspected related to study treatment: 0 n (%)
  Fatigue, Grade 3/4, AE suspected related to study treatment: 0 n (%)
  Fatigue, Grade All, AE suspected related to study treatment: 1 (20) n (%)
  Leukopenia, Grade 3/4, AE suspected related to study treatment: 0 n (%)
  Leukopenia, Grade All, AE suspected related to study treatment: 1 (20) n (%)
  Lymphopenia, Grade 3/4, AE suspected related to study treatment: 0 n (%)
  Lymphopenia, Grade All, AE suspected related to study treatment: 0 n (%)
  Nausea, Grade 3/4, AE suspected related to study treatment: 0 n (%)
